CHRM5 antagonist = antagonists of human muscarinic M5 receptor (CHRM5) | P08912 | CHO-hM5 cells, Fluo-8 calcium fluorescence, ACh EC80 | inhibition, % at 3 µM | hit rate 0.59% among 360,000;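 active = inhibition above a per-plate cutoff, the mean of that plate's test compounds plus 3 SD, cut at about 27% in these data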;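 note: 0% = acetylcholine EC80 with DMSO and 100% = DMSO without agonist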
CHRM4 agonist = CHRM4 agonism in calcium assay. activation, % at 3 µM. AID 624127. hit rate 0.14% among 360,000. CHO-K1 hM4/Gqi5, Fluo-8 calcium fluorescence; vehicle 0%, full acetylcholine response 100%;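 active = activation above the run mean over all test wells plus 3 SD, cut at about 32% in these data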;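 note: peak over basal fluorescence ratio per well then scaled between controls; 0% = DMSO wells and 100% = acetylcholine at EC100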
Target sequence (P08173 whole entry, looked up): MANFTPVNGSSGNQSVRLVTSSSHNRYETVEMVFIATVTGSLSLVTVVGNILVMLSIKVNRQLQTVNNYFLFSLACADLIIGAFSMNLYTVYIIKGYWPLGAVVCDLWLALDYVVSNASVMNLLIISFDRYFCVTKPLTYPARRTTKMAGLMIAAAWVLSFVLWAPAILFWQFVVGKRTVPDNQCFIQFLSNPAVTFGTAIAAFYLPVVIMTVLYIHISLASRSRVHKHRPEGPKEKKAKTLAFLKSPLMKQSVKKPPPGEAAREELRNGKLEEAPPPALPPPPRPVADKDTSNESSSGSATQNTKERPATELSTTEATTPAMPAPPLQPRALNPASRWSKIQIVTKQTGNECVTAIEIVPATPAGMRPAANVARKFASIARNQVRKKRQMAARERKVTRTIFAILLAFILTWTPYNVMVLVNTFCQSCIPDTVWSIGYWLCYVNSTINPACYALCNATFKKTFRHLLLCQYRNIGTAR
M4 antag = blocks acetylcholine activation of human M4 receptor | AID 624125 | inhibition, % at 3 µM | hit rate 0.73% among 360,000 | CHO-hM4 cells, ACh EC80, Fluo-8 calcium fluorescence;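 active = inhibition above its plate's cutoff, the mean inhibition of sample wells plus 3 SD, cut at about 27% in these data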;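 note: 0% = acetylcholine EC80 with DMSO and 100% = DMSO without agonist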
CHRM4 PAM = CHRM4 positive allosteric modulation. P08173. CHO-K1 hM4/Gqi5, Fluo-8 calcium fluorescence, ACh EC20; 0% = ACh EC20, 100% = maximal ACh. activation, % at 3 µM. hit rate 0.4% among 360,000;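 active = activation above its plate's cutoff, the mean activation of sample wells plus 3 SD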
CHRM5 agonist = agonists of human muscarinic M5 receptor (CHRM5). P08912. CHO-K1 hM5 cells, Fluo-8 calcium fluorescence; 0% DMSO wells, 100% maximal acetylcholine response. activation, % at 3 µM. hit rate 0.19% among 360,000. AID 624037;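 active = activation above the run's mean over test compounds plus 3 SD, cut at about 23% in these data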;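 note: signal is peak over basal fluorescence ratio across the kinetic read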
CHRM5 PAM = potentiates acetylcholine response at human M5 receptor; P08912; CHO-K1 hM5, Fluo-8 calcium, ACh EC20 PAM; 0% = ACh EC20, 100% = ACh EC100; activation, % at 3 µM; hit rate 0.3% among 360,000; AID 624038;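 active = activation above the run cutoff, the mean activation of all test compounds plus 3 SD, cut at about 18% in these data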
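System – CHO-K1 hM5 cells · Compound – 3 µM, single dose · Incubation – compound preincubation 140 s before EC20 acetylcholine addition · Technique – Fluo-8 calcium fluorescence · Measure – Max/basal fluorescence ratio as % of EC20–EC100 ACh window · Benchmarks – low control EC20 acetylcholine (0%), high control EC100 acetylcholine (100%) · Replication – singlicate, one well per test compound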
* marks the source's active call; other numbers are inactive results; ! = not confirmed by another sample. Most compounds without a hit are left out; they make up all but 1.8% or so of the library.

SMILES	CHRM5 antagonist	CHRM4 agonist	M4 antag	CHRM4 PAM	CHRM5 agonist	CHRM5 PAM
Cc1ccc(S(=O)(=O)N2CCOCC2)cc1C(=O)NCC1CCCCC1	7	3	1	-1	2	-2
COC(=O)c1ccc(CN2CCC(Oc3ccc(C(=O)N4CCCCC4)cc3)CC2)cc1	22	3	62*	-16	-7	-16
COc1ccc(C2=Nn3c(nnc3-c3ccccc3Cl)SC2)cc1OCC1CC1	16	3	17	-2	-10	-24
C[C@@H]1CC[C@H](O)/C=C/C(=O)O[C@H](C)CC[C@H](O)/C=C/C(=O)O1	5	1	-4	0	37*	-10
COc1ccccc1C(=O)COC(=O)c1cc([N+](=O)[O-])ccc1N1CCOCC1	10	4	-13	1	-4	-7
Fc1cccc(NC(=S)NC2CCCCCCC2)c1	27*	14	-7	-6	4	-17
CCCCNc1c(-c2ccc(OC)c(SC(C)CC)c2)nc2ccc(C)cn12 (stereo not given)	14	16	31*!	-4	1	-30
O=C(Nc1ccc(F)cc1)Nc1ccccc1NS(=O)(=O)c1cccs1	25	14	0	-12	11	-19
CC(=C/c1ccc(C(C)C)cc1)/C=N/NC(=O)Cn1nnnc1N	30*	0	-9	-1	-15	-12
Cc1ccccc1CN1CCC(CNC(=O)C2CCCN(c3ncnc4c3nc3n4CCCCC3)C2)CC1 (stereo not given)	16	3	63*	-22	-10	-15
COc1ccc(F)cc1S(=O)(=O)NCC(c1ccco1)N1CCc2ccccc2C1 (stereo not given)	-1	2	-2	-6	-6	-1
CC1(C(=O)NCc2ccccc2Br)CCN1Cc1ccc2ccccc2c1 (stereo not given)	1	-1	5	-8	-3	-9
CCNC(=O)NC(=O)C(C)OC(=O)CNS(=O)(=O)c1c(Cl)cc(Br)cc1Cl (stereo not given)	13	1	-1	0	-3	-3
CN(Cc1ccccc1)C1CCN(Cc2ccccc2[N+](=O)[O-])CC1	11	1	48*	-17	-21	-15
O=[N+]([O-])c1ccc2c(c1)C(O)n1ncnc1S2 (stereo not given)	-1	1	2	7	-2	5
O=C1c2cccc3c(O)ccc(c23)C(=O)N1Cc1ccco1	22	99*	28*	-20	26*	-13
COc1ccccc1OCC(=O)NNC(=O)c1ccc2c(=O)n3c(nc2c1)CCC3	0	1	-1	0	0	-2
N#C/C(=C\c1ccc(-c2cccc([N+](=O)[O-])c2)o1)C(=O)Nc1nc(-c2cccs2)cs1	2	1	-1	-17	1	2
CC(C)CN1C(=O)CSCC1(C)C(=O)Nc1ccc2c(c1)OCCO2 (stereo not given)	3	1	-12	12	-6	1
Cc1ccc2c(c1)N(C(=O)CCC(=O)NC1CCN(Cc3ccccc3)CC1)CC(C)O2 (stereo not given)	2	0	8	-5	-5	-2
O=C(NCCN1CCOCC1)c1ccc(Cl)c(S(=O)(=O)NCc2ccccc2)c1	9	1	-12	22*	1	11
COc1cccc(Cn2nnc(C(=O)Nc3cc(C)ccc3OC)c2N)c1	2	0	-13	18*	-2	-6
Cc1sc2ncnc(NCC(O)c3ccccc3)c2c1C (stereo not given)	12	18	7	-5	8	-12
O=C(N/N=C/c1cccc2ccccc12)C(=O)N1CCCC1	0	-2	-12	-8	1	18*
C=CCn1c(=N)n(CC(O)c2ccco2)c2ccccc21 (stereo not given)	8	1	14	17*	-2	29*
